An excerpt weighted towards active compounds, which were near 4.6% of everything screened.
GPR7 antagonist: GPR7 receptor antagonists, primary screen, cell-based, fluorescence, single concentration | Neuropeptides B/W receptor type 1 (Homo sapiens), P48145 | inhibition, % at 4.4 µM | actives 1.1% (n = 290,000) | GPR7-expressing cells, fluorescence antagonist assay; in the data active = inhibition above about 16%, passing the limit was not always enough;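 note: cells stimulated with the agonist NPW; 0% = agonist with vehicle and 100% = vehicle without agonist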
TAAR1 agonist: human TAAR1 agonists, primary screen, Fluo-8 calcium fluorescence, CHO RD-HGA16 cells; activation, % at 3 µM; Trace amine-associated receptor 1 (Homo sapiens), Q96RJ0; vehicle wells 0%, saturating PEA agonist 100%; actives 0.99% (n = 360,000);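 active = activation above the mean activation of all test compounds in the run plus 3 SD, cut at about 38% in these data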
Target sequence (Q96RJ0 whole entry, looked up): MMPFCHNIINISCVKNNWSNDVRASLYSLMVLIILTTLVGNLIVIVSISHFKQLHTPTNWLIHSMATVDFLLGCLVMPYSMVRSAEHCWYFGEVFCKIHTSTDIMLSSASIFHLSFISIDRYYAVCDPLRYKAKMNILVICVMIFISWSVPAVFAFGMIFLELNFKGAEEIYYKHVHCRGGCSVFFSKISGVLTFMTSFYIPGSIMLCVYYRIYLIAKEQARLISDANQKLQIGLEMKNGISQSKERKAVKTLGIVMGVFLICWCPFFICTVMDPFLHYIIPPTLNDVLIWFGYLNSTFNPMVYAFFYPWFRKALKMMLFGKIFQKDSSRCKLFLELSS
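System: CHO-derived RD-HGA16 cells with stable Gα16 and human TAAR1 / Times: 17-24 h plating, Fluo-8 75 min 37 °C, 30 min RT / Technique: calcium-sensitive Fluo-8 signal, excitation 470-495, emission 515-575 nm / Measure: % activation relative to PEA EC100 response / Benchmarks: DMSO and PEA EC100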
TAAR1 antagonist: human TAAR1 antagonists, primary screen, Fluo-8 calcium fluorescence, CHO RD-HGA16 cells. Trace amine-associated receptor 1 (Homo sapiens), Q96RJ0. antagonist. inhibition, % at 3 µM. actives 1.5% (n = 360,000). AID 624466, 2012;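 active = inhibition above a per-plate cutoff, the mean inhibition of test compounds on that plate plus 3 SD, cut at about 49% in these data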;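 note: 0% = DMSO plus EC80 beta-PEA response and 100% = DMSO alone without agonist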
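Test system – hTAAR1-expressing CHO RD-HGA16 cells, Gα16-coupled · Reagent – β-PEA at EC80 concentration, post-compound challenge · Compound dosing – 3 µM, single point · Timing – 140 s kinetic read after compound, 140 s after agonist · Detection – Fluo-8 intracellular calcium dye fluorescence, real-time kinetic reads · Control set – DMSO and EC80 PEA controls · Repeats – n of 1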
OX1R antag-1: OX1R (HCRTR1) antagonists, primary screen, fluorescence, CHO/OX1R cells, Fluo-8 calcium, orexin A | actives 0.43% (n = 330,000) | inhibition, % at 5 µM | AID 434989, 2010 | Orexin/Hypocretin receptor type 1 (Homo sapiens), O43613 | Fluo-8 calcium fluorescence;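 active = inhibition above its plate's threshold, mean inhibition of all tested compounds on the plate plus 3 SD, cut at about 37% in these data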;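 note: 0% = orexin A challenge wells and 100% = SB-334867-A antagonist wells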
Target sequence (O43613 whole entry, looked up): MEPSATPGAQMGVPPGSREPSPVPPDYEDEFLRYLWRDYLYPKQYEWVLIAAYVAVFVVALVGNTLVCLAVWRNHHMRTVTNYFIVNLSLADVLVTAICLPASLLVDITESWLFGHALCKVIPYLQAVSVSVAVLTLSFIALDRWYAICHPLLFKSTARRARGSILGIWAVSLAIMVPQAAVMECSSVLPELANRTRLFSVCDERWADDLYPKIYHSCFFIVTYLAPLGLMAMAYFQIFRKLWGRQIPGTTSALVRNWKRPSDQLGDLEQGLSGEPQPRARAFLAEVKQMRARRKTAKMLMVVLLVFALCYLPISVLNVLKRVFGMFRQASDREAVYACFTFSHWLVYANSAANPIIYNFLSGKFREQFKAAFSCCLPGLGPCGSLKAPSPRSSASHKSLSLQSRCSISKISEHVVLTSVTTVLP
OX1R antag-2: antagonists of human orexin 1 receptor (OX1R); Orexin/Hypocretin receptor type 1 (Homo sapiens), O43613; OX1R-expressing cells, FRET antagonist read-out; inhibition, % at 6.6 µM; actives 1.8% (n = 330,000); AID 485270, 2010; in the data active = inhibition mostly above about 38%, no sharp cut-off; inactive = mostly below about 40%;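 note: 0% = agonist challenge alone and 100% = reference antagonist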
CHO parental Ca: ATP-evoked calcium signal inhibitors, parental CHO, primary screen, counter-screen for OX1R antagonist project, cell-based, fluorescence, Fluo-8 calcium dye; parental CHO-K1, ATP-induced calcium, Fluo-8 fluorescence; inhibition, % at 5.6 µM; actives 0.63% (n = 330,000); AID 463079, 2010;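 active = inhibition above that plate's mean sample inhibition plus 3 SD, cut at about 26% in these data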;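 note: 0% = ATP-challenged DMSO wells and 100% = DMSO wells without ATP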
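Material: Parental CHO cells | Reagent: ATP | Compound dosing: Single nominal dose of 5.6 µM per compound | Detection: Intracellular calcium via Fluo-8 no-wash fluorescent dye | Read-out: % inhibition of ATP-induced calcium mobilization | Benchmarks: Low control ATP plus DMSO, high control DMSO only | Replicates: Singlicate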
TAAR1 ag conf: human TAAR1 agonists, retest of hits, confirmation, Fluo-8 calcium fluorescence, CHO RD-HGA16 cells | activation, % at 3 µM | actives 82% (n = 2,400) | shares compounds with TAAR1 agonist | scaled: DMSO 0%, maximal phenethylamine 100%;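 active = activation above a cutoff set at the run's mean compound activation plus 3 SD, cut at about 39% in these data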
Ga16 ag counter: nonselective calcium mobilization agonists, CHO-Ga16 cells, counter-screen for hTAAR1 agonist project, cell-based, fluorescence, CHO-Ga16 parental line | shares compounds with TAAR1 agonist | Fluo-8 calcium fluorescence; normalized to maximal ATP response, DMSO zero | activation, % at 3 µM | actives 50% (n = 2,400) | AID 651787, 2012;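 active = activation above the run cutoff, the mean activation over all tested wells plus 3 SD, cut at about 12% in these data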;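 note: 0% = DMSO wells and 100% = maximal ATP response on the peak over basal ratio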
TAAR1 desensitize: TAAR1 desensitization by agonist hits, confirmation, counter-screen for TAAR1 agonist project, cell-based, fluorescence, tachyphylaxis | inhibition, % at 3 µM | shares compounds with TAAR1 agonist | CHO RD-HGA16 hTAAR1, Fluo-8 calcium, beta-PEA response inhibition | actives 46% (n = 2,400);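 active = inhibition above the run cutoff, the mean inhibition of all test compounds plus 3 SD, cut at about 49% in these data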;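 note: beta-PEA stimulus applied at its EC80; loss of beta-PEA calcium signal after compound pretreatment read as receptor desensitization; 0% = DMSO with beta-PEA at EC80 and 100% = DMSO alone without agonist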
Ga16 nonsel ant: inhibition of ATP-evoked calcium response in CHO-Ga16 cells, counter-screen for TAAR1 agonist project, cell-based, fluorescence; shares compounds with TAAR1 agonist; CHO-Ga16 ATP-induced calcium, Fluo-8 fluorescence; inhibition, % at 3 µM; actives 39% (n = 2,400);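 active = inhibition above the plate's mean compound inhibition plus 3 SD, computed per plate, cut at about 22% in these data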;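 note: 0% = EC80 ATP with DMSO and 100% = DMSO wells without ATP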
An asterisk follows results filed as active; · = no result shown.

SMILES	GPR7 antagonist	TAAR1 agonist	TAAR1 antagonist	OX1R antag-1	OX1R antag-2	CHO parental Ca	TAAR1 ag conf	Ga16 ag counter	TAAR1 desensitize	Ga16 nonsel ant
CC(C)Cn1c(-c2ccco2)nc2c(c(=O)c3ccccc3n2C)c1=O	-10	16	-5	-9	23	-21	·	·	·	·
O=c1[nH]c(CSc2ncn[nH]2)nc2ccccc12	-10	42*	-23	2	3	-3	37	2	16	6
COc1ccc(Cn2c(-c3ccc(C)cc3)nc3c(c(=O)c4ccccc4n3C)c2=O)cc1	-8	91*	58*	-27	15	-9	85*	53*	68*	42*
O=C(c1ccccn1)N1CCCC(N2CCN(Cc3ccc4c(c3)OCO4)CC2)C1 (configuration not stated)	-4	1	-25	-1	5	-2	·	·	·	·
CN(C)c1cc(-c2ccc(Cl)cc2)oc(=O)c1Cl	-13	-1	0	-32	16	-16	·	·	·	·
O=C(NCc1ccccc1)[C@H]1CCCN1C(=O)[C@H]1CCCN1C(=O)c1ccc(OC(F)(F)F)cc1	·	-1	-2	·	·	·	·	·	·	·
COc1ccc2ccccc2c1/C=N/NC(=O)c1cccc(Br)c1	-5	3	-14	-9	47	-27	·	·	·	·
CC1(C(=O)NS(=O)(=O)c2cccc(C#N)c2)CCN1C(=O)CCC1CCCC1 (configuration not stated)	·	0	1	·	·	·	·	·	·	·
CC1=C(C)CS(=O)N(S(=O)(=O)c2ccccc2)C1 (configuration not stated)	3	73*	9	-8	19	-13	68*	33*	23	21
C[C@H]1CN(CCc2ccccc2)C(=O)[C@@H]1CC(=O)Nc1ccccc1	·	4	-19	·	·	·	·	·	·	·
CCCCCCn1c(=O)[nH]c2nc3cc(N)ccc3nc2c1=O	16	118*	57*	75*	18	51*	95*	96*	68*	67*
CC(C)(C)c1ccc(CC(=O)N2CCC2(C)C(=O)NS(=O)(=O)c2ccc(Cl)cc2)cc1 (configuration not stated)	·	2	-13	·	·	·	·	·	·	·
Cn1sc2ccccc2c1=O	·	46*	-3	·	·	·	37	26*	20	11
CCc1cc(-c2nnn(-c3cc(C(C)C)ccc3C)c2CC)ccc1-c1cn(CCc2c[nH]c3ccccc23)nn1	·	4	7	·	·	·	·	·	·	·
CC12CCC3c4ccc(OCCCO)c([N+](=O)[O-])c4CCC3C1CCC2=O (configuration not stated)	·	4	17	·	·	·	·	·	·	·
O=C(Cc1cccs1)N[C@@H]1c2ccccc2CC[C@@H]1OCc1ccccc1	·	59*	82*	-17	16	-17	0	6	12	18
Nc1nonc1-n1nnc(C(=O)N/N=C/c2ccoc2)c1-c1ccccc1	-9	85*	8	-9	21	-6	53*	46*	10	13
NC(=O)c1ncn([C@@H]2O[C@H](C(=O)N[C@H](Cc3c[nH]c4ccccc34)C(=O)NCC(=O)N3CCCCC3)[C@@H](O)[C@H]2O)n1	·	1	-4	·	·	·	·	·	·	·
CC(=O)NNC(=S)NC(=O)c1cccc([N+](=O)[O-])c1	0	2	-27	15	34	0	·	·	·	·
Cc1c(CNCCc2ccccc2Cl)c(C(=O)O)c(C)n1-c1ccccc1	-8	90*	65*	-32	-7	-20	92*	25*	74*	6
CCn1ncc([N+](=O)[O-])c1C(=O)N1CCc2ccccc2C1	-4	42*	-10	-8	8	12	30	0	-1	1
CC1(c2ccc(F)cc2)OC(=O)c2c1ccc1ccccc21 (configuration not stated)	·	1	21	·	·	·	·	·	·	·
C/C(=N\NC1=NCCN1)c1ccc(N)c([N+](=O)[O-])c1	2	5	-4	-8	33	-3	·	·	·	·
CCCOC(=O)Cn1c(=O)c2cc3c(=O)n(CC(=O)OCCC)c(=O)c3cc2c1=O	-3	53*	12	·	·	·	6	3	-5	6
Cc1cc(C(c2ccc(O)cc2)c2cc(C)c(O)cc2C)c(C)cc1O	58*	113*	85*	29	5	19	131*	77*	78*	41*
SMILES	GPR7 antagonist	TAAR1 agonist	TAAR1 antagonist	OX1R antag-1	OX1R antag-2	CHO parental Ca	TAAR1 ag conf	Ga16 ag counter	TAAR1 desensitize	Ga16 nonsel ant
COc1ccc(S(=O)(=O)N2CCCCCC2)cc1NC(=O)c1c2c(nc3ccccc13)CCN(Cc1ccccc1)C2	-13	14	47	-26	1	-16	·	·	·	·
Cc1cc(C)c(NC(=O)CNC(=O)c2cc(C3CC3)nc3c2cnn3C(C)C)c(C)c1	·	5	-2	·	·	·	·	·	·	·
COC(=O)c1c(N)sc(C(=O)NCCc2ccccc2)c1C	-2	101*	74*	·	·	·	86*	4	89*	22*
CCCCC(CC)CNC(=O)C1C2C=CC(C2)C1C(=O)O (configuration not stated)	-8	78*	49*	-7	12	-3	90*	5	51*	-3
Cc1ccc(OCCNC(=O)c2cc(C(=O)NCCOc3ccc(C)cc3)cc([N+](=O)[O-])c2)cc1	-7	10	34	20	5	15	·	·	·	·
COc1ccc(NC(=O)c2cccc3c(-c4cnn(C)c4)coc23)cc1	·	7	4	·	·	·	·	·	·	·
Cc1cc(/C=C(\C#N)C(N)=O)c(C)n1-c1ccc(N2CCOCC2)c([N+](=O)[O-])c1	-7	91*	17	-19	40	-24	114*	53*	73*	29*

Screening data: PubChem BioAssay, The Scripps Research Institute Molecular Screening Center
